In ChEMBL document CHEMBL3259586, “Localization and interaction of hydroxyflavones with lipid bilayer model membranes: a study using DSC and multinuclear NMR” (Eur J Med Chem, 2014):
Converted amounts (≈) assume the structure as drawn. The source made the active and inactive calls. The rule behind the calls is not given here.

Key:
Lipid bilayer [1] = test: Binding affinity to DPPC lipid bilayer assessed as decrease in melting temperature by differential scanning calorimetric analysis
Summary of the method: (§1)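 DPPC multilamellar vesicles made from chloroform lipid solution, lipid held at 50 mM, drug/lipid molar ratios 1:20 to 1:2; DSC heating scans give pretransition (Tp) and main transition (Tm) temperatures; repeat scans of the same samples.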

MCF7 = test: Antiproliferative activity against human MCF7 cells assessed as cell growth at 10^-4 ug/ml after 48 hrs by sulforhodamine B assay relative to control; type: functional; conditions: MCF7, 48 h, read-out: Activity
Summary of the method: (§2)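 Sulforhodamine B assay; cells grown in RPMI 1640 with 10% fetal bovine serum and 2 mM L-glutamine; compounds dissolved in DMSO, diluted into culture medium; incubated 48 h under standard conditions; percent growth inhibition calculated.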

Lipid bilayer [2] = test: Binding affinity to unilamellar vesicles of DPPC in D2O at 1:5 drug to lipid molar ratio at 323 K by [1H]-NMR spectroscopic analysis
Summary of the method: (§3)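 Lipid held at 100 mM for NMR samples with flavone at 10 to 50 mM; multilamellar vesicles from chloroform-dissolved DPPC; unilamellar vesicles made by sonicating lipid dispersions at 50% duty cycle until optically clear.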

[3] = Binding affinity to multilamellar vesicles after 2 hrs by centrifugation method
[4] = Binding affinity to multilamellar vesicles by NMR titration method
Summary of the method: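 NMR titration with drug held at 10 mM and lipid varied 1-10 mM; lipid stock in D2O, drug stock in methanol, both diluted; TSP added as reference; fraction bound derived from chemical shift changes.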

Lipid bilayer [5] = test: Binding affinity to DPPC lipid bilayer assessed as melting temperature at 1:20 drug to DPPC molar ratio by differential scanning calorimetric analysis; summary of the method: as §1
Lipid bilayer [6] = test: Binding affinity to DPPC lipid bilayer assessed as pre-transition temperature at 1:10 drug to DPPC molar ratio by differential scanning calorimetric analysis; summary of the method: as §1
Lipid bilayer [7] = test: Binding affinity to DPPC lipid bilayer assessed as melting temperature at 1:5 drug to DPPC molar ratio by differential scanning calorimetric analysis; summary of the method: as §1
K562 = test: Antiproliferative activity against human K562 cells assessed as cell growth at 10^-4 ug/ml after 48 hrs by sulforhodamine B assay relative to control; type: functional; conditions: K562, 48 h, read-out: Activity; summary of the method: as §2
Lipid bilayer [8] = test: Binding affinity to DPPC lipid bilayer assessed as pre-transition temperature at 1:5 drug to DPPC molar ratio by differential scanning calorimetric analysis; summary of the method: as §1
Lipid bilayer [9] = test: Binding affinity to DPPC lipid bilayer assessed as melting temperature at 1:2 drug to DPPC molar ratio by differential scanning calorimetric analysis; summary of the method: as §1
Lipid bilayer [10] = test: Binding affinity to DPPC lipid bilayer assessed as pre-transition temperature at 1:2 drug to DPPC molar ratio by differential scanning calorimetric analysis; summary of the method: as §1
[11] = test system: Radical scavenging activity; test: Antioxidant activity assessed as DPPH radical scavenging activity after 30 mins; type: functional
Summary of the method: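 Test compounds at varied concentrations added to methanolic DPPH with 0.1 M Tris-HCl buffer; absorbance read at 517 nm after 30 min incubation; IC50 read graphically from dose-response curves; at least three experiments.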

Lipid bilayer [12] = test: Binding affinity to unilamellar vesicles of DPPC in D2O at 1:5 drug to lipid molar ratio at 323 K by 2D-NOESY spectroscopic analysis; summary of the method: as §3
Lipid bilayer [13] = test: Binding affinity to DPPC lipid bilayer assessed as melting temperature at 1:10 drug to DPPC molar ratio by differential scanning calorimetric analysis; summary of the method: as §1
Lipid bilayer [14] = test: Binding affinity to DPPC lipid bilayer assessed as pre-transition temperature at 1:20 drug to DPPC molar ratio by differential scanning calorimetric analysis; summary of the method: as §1
HepG2 = test: Antiproliferative activity against human HepG2 cells assessed as cell growth at 10^-4 ug/ml after 48 hrs by sulforhodamine B assay relative to control; type: functional; conditions: HepG2, 48 h, read-out: Activity; summary of the method: as §2
[15] = Binding affinity to multilamellar vesicles of DPPC at 1:10 to 1:2 drug to lipid molar ratio at 323 K by [31P]-NMR spectroscopic analysis; summary of the method: as §3
Lipid bilayer [16] = test: Binding affinity to unilamellar vesicles of DPPC in D2O at 1:5 drug to lipid molar ratio at 323 K by [13C]-NMR spectroscopic analysis; summary of the method: as §3
[17] = Binding affinity to multilamellar vesicles of DPPC assessed as increase in chemical shift anisotropy at 323 K by [31P]-NMR spectroscopic analysis; summary of the method: as §3
[18] = Binding affinity to multilamellar vesicles at 100 uM after 2 hrs by centrifugation method relative to control

Row | SMILES | Activity (Lipid bilayer [1]) | growth at 0.0001 µg/mL (MCF7) | Activity (Lipid bilayer [2]) | Kapp [3] | Kapp [4] | Tm (Lipid bilayer [5]) | T (Lipid bilayer [6]) | Tm (Lipid bilayer [7]) | growth at 0.0001 µg/mL (K562) | T (Lipid bilayer [8]) | Tm (Lipid bilayer [9]) | T (Lipid bilayer [10]) | IC50 [11] | Activity (Lipid bilayer [12]) | Tm (Lipid bilayer [13]) | T (Lipid bilayer [14]) | growth at 0.0001 µg/mL (HepG2) | Activity [15] | Activity (Lipid bilayer [16]) | Activity [17] | also measured
1 | O=c1cc(-c2ccccc2)oc2cc(O)c(O)c(O)c12 [BAICALEIN] | Dose-dependent effect | -8.9% | Active | 252 M⁻¹ | 215 M⁻¹ | 40.4 °C | 30.2 °C | 40.6 °C | 16.7% | 32.9 °C | 40.9 °C | 33.8 °C | 18.2 µg/mL (≈ 67.3 µM) | Active | 39.7 °C | 32.1 °C | 70.6% | Active | Active | – | –
2 | O=c1cc(-c2ccccc2)oc2cccc(O)c12 [5-HYDROXYFLAVONE] | Dose-dependent effect | 28.6% | Active | 313 M⁻¹ | 229 M⁻¹ | 41.1 °C | 32 °C | 40.6 °C | 26.7% | 32 °C | 39.6 °C | 30.3 °C | 23.8 µg/mL (≈ 99.9 µM) | – | 40.7 °C | 32.3 °C | 88.8% | – | Active | Dose-dependent effect | –
3 | O=c1cc(-c2ccccc2)oc2cc(O)cc(O)c12 [CHRYSIN] | Dose-dependent effect | 25.9% | Active | 759 M⁻¹ | 532 M⁻¹ | 40.6 °C | 30.4 °C | 39.9 °C | 38.3% | 30.5 °C | 40.1 °C | 31.6 °C | 20.4 µg/mL (≈ 80.2 µM) | – | 39.8 °C | 31 °C | 76.7% | Active | Active | – | –
4 | O=c1cc(-c2ccccc2)oc2ccccc12 [FLAVONE] | Dose-dependent effect | 50.3% | Active | 19600 M⁻¹ | 1820 M⁻¹ | 37.2 °C | – | 36.4 °C | 56.8% | – | 36.3 °C | – | > 100 µg/mL | – | 36.7 °C | – | -7.6% | Active | Active | – | Activity [18]: 80%
5 | O=c1cc(-c2ccccc2)oc2cc(O)ccc12 [7-HYDROXYFLAVONE] | Dose-dependent effect | 26.6% | Active | 450 M⁻¹ | 311 M⁻¹ | 40.7 °C | 31.8 °C | 40.4 °C | 22.3% | – | 39.8 °C | 27.4 °C | 24.2 µg/mL (≈ 102 µM) | – | 40.5 °C | 31.9 °C | 98.8% | – | Active | Dose-dependent effect | –
6 | O=c1cc(-c2ccccc2)oc2ccc(O)cc12 [6-HYDROXYFLAVONE] | Dose-dependent effect | 28.8% | Active | 800 M⁻¹ | 572 M⁻¹ | 37.4 °C | – | 37.1 °C | 13.3% | – | 36.9 °C | – | 22.1 µg/mL (≈ 92.8 µM) | Active | 37.3 °C | – | 82.8% | Active | Active | – | –
